Measured values of several laboratories.
Each line is one published result; the experiments were not run side by side.
Target: Serine/threonine-protein kinase WNK2 (WNK2, Homo sapiens, UniProt Q9Y3S1)

O=C(Nc1cnn(-c2csc(C(=O)NC3COC3)c2)c1)Nc1c(F)cccc1Cl
remaining activity (enzyme activity, inhibitor; 5 µM): 91.9%

Cc1cc(NC(=O)c2cccc3cc(-c4cccc5[nH]nc(N)c45)ccc23)ccc1F
activity vs control (enzyme activity, inhibitor; 0.1 µM): 98%

CN([C@@H]1CCc2c(CC(=O)O)c3ccccc3n2C1)S(=O)(=O)c1ccc(F)cc1
remaining binding (cell-free assay, competition with immobilised ligand; 1 µM): 92%

O=C1NC(=O)c2cc(Nc3ccc(F)cc3)c(Nc3ccc(F)cc3)cc21
remaining signal (cell-free assay; 0.5 µM): 110%

CCN(CC)CCNC(=O)c1c(C)[nH]c(/C=C2\C(=O)Nc3ccc(F)cc32)c1C
inhibition (enzyme activity, inhibitor; 10 µM): 23%

O=C(Nc1cnn(-c2csc(C(=O)NC3COC3)c2)c1)Nc1ccccc1Cl
remaining activity (enzyme activity, inhibitor; 5 µM): 96.3%

O=C(O)[C@@H]1[C@@H](Cn2nnc3ccccc3c2=O)CC[C@H]1C(=O)c1ccc(OCCC2CCOCC2)cc1
remaining binding (cell-free assay, competition with immobilised ligand; 1 µM): 82%

CCCS(=O)(=O)Nc1ccc(F)c(C(=O)c2c[nH]c3ncc(-c4ccc(Cl)cc4)cc23)c1F
inhibition (enzyme activity, inhibitor; 1 µM): < 10%

CN(CCCC(F)(F)F)c1nccc(-c2cnn3ncccc23)n1
remaining binding (binding; 1 µM): 100%

CNC(=O)Nc1ccc2c(c1)[C@@]1(CC2)OC(=O)N(CC(=O)N(Cc2ccc(F)cc2)[C@@H](C)C(F)(F)F)C1=O
remaining binding (cell-free assay, competition with immobilised ligand; 1 µM): 59%

CNC(=O)c1cc(Oc2ccc(NC(=O)Nc3ccc(Cl)c(C(F)(F)F)c3)cc2)ccn1
inhibition (enzyme activity, inhibitor; 10 µM): 13%

Nc1cnc(N2CCc3cc(S(=O)(=O)Nc4c(F)cc(Cl)cc4F)cc(N4CCCC4=O)c32)nc1
remaining binding (cell-free assay, competition with immobilised ligand; 1 µM): 100%

Cc1ccc(Nc2nccc(N(C)c3ccc4c(C)n(C)nc4c3)n2)cc1S(N)(=O)=O
inhibition (enzyme activity, inhibitor; 10 µM): 26%

CCN(CC)c1ccc(C2=NNC(=O)CC2C)cc1[N+](=O)[O-] (stereo not shown)
remaining activity (enzyme activity, inhibitor; 10 µM): 104%

CN1CC(Oc2cnc(C#N)cc2-c2ccn3nc(NC(=O)C4CC4)cc3c2)C1
inhibition (enzyme activity, inhibitor; 1 µM): 8%

CO[C@@H](C)c1c(Nc2ccc([C@@H](N(C)C(=O)C3CCS(=O)(=O)CC3)C(F)(F)F)cc2)cnc2cc(Cl)nn12
remaining binding (cell-free assay, competition with immobilised ligand; 1 µM): 100%

O=C1Nc2ccc(Cl)cc2C1=Cc1cc(Cl)c(O)c(Cl)c1
remaining signal (cell-free assay; 0.5 µM): 115%

COc1cccc(CNC(=O)c2nc3scc(COCc4ccc(C(=O)O)cc4)c3c(=O)[nH]2)c1
remaining binding (cell-free assay, competition with immobilised ligand; 1 µM): 54.2%

CC(C)(C)c1nc2c(s1)c1nc(N)ncc1c1ccc(NS(=O)(=O)c3c(F)cccc3F)c(F)c12
remaining activity (enzyme activity, inhibitor, radiometric; 1 µM): 101%
